Activity calls are given as the source filed them.
Columns and labels:
[1] = Inhibition of synthesized Nucleocapsid protein (11 to 55 residues) assessed as reduction in NC-induced cTAR DNA destabilization pre-treated with cTAR and Nucleocapsid (11-55) for 15 mins followed by compound addition at 10 uM by spectroflurometry relative to control
Method in brief: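 NC chaperone inhibition assay: fluorescence monitoring of NC-induced destabilization of cTAR DNA labelled with Alexa488 at the 5′ end and Dabcyl quencher at the 3′ end. Compound is tested at 10 μM.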

[2] = test system: Human immunodeficiency virus 1; assay: Antiviral activity against wild-type HIV1 NL4-3 infected in human TZM-bl cells treated with compound assessed as reduction in viral replication after 48 hrs by bright Glo-luciferase reporter gene assay based monocycle assay; conditions: Human immunodeficiency virus 1, NL4-3
[3] = test system: Human immunodeficiency virus 1; assay: Antiviral activity against wild type HIV1 NL4-3 infected in human TZM-bl cells assessed as reduction in viral replication after 48 hrs by bright Glo-luciferase reporter gene assay based BiCycle assay; assay type: functional, organism-based; conditions: Human immunodeficiency virus 1, NL4-3, TZM-bl
Method in brief: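 BiCycle format: MT-2 cells infected with wild-type NL4-3 in the presence of compound dilutions. Virus produced in this first round was then quantified by infecting TZM-bl cells. IC50 was derived from the dose-response data.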

[4] = test system: Human immunodeficiency virus 1; assay: Antiviral activity against HIV1 12465 harboring protease M46I/I54V/Q58E/T74P/V82L/L90M mutant infected in human TZM-bl cells infected with supernatants from virus-infected human MT2 cells treated with compound for 72 hrs assessed as reduction in viral replication after 48 hrs by bright Glo-luciferase reporter gene assay; assay type: functional, organism-based; conditions: Human immunodeficiency virus 1, 12465
Method in brief: (§1)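 BiCycle assay: MT-2 cells infected with a drug-resistant HIV-1 strain in the presence of compound dilutions. Virus produced in this first round is then measured by infecting TZM-bl cells. The readout is IC50.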

[5] = test system: Human immunodeficiency virus 1; assay: Selectivity ratio of IC50 for HIV1 7400 harboring nucleoside reverse transcriptase M41L/D67N/M184V/L210W/T215Y mutant infected in human MT2 cells to IC50 for HIV1 NL4-3 infected in human MT2 cells; assay type: functional
Method in brief: (§2)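 Fold change is the IC50 against the resistant strain divided by the IC50 against the wild-type NL4–3 reference. Both IC50 values come from the BiCycle assay (MT-2 infection, then TZM-bl readout of progeny virus).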

[6] = test system: Human immunodeficiency virus 1; assay: Selectivity ratio of IC50 for HIV1 11808 harboring protease L10F/K20T/V32I/L33F/I54V/G73S/I84V/L89V/L90M mutant infected in human MT2 cells to IC50 for HIV1 NL4-3 infected in human MT2 cells; assay type: functional; method in brief: as §2
[7] = test system: Human immunodeficiency virus 1; assay: Antiviral activity against HIV1 11845 harboring integrase 140S/148H double mutant infected in human TZM-bl cells infected with supernatants from virus-infected human MT2 cells treated with compound for 72 hrs assessed as reduction in viral replication after 48 hrs by bright Glo-luciferase reporter gene assay; assay type: functional, organism-based; conditions: Human immunodeficiency virus 1, 11845; method in brief: as §1
[8] = test system: Human immunodeficiency virus 1; assay: Antiviral activity against HIV1 7401 harboring nucleoside reverse transcriptase M41L/E44D/D67N/T69D/M184V/L210W/T215Y mutant infected in human TZM-bl cells infected with supernatants from virus-infected human MT2 cells treated with compound for 72 hrs assessed as reduction in viral replication after 48 hrs by bright Glo-luciferase reporter gene assay; assay type: functional, organism-based; conditions: Human immunodeficiency virus 1, 7401; method in brief: as §1
[9] = test system: Human immunodeficiency virus 1; assay: Selectivity ratio of IC50 for HIV1 12229 harboring non-nucleoside reverse transcriptase L100I/K103N/H221Y mutant infected in human MT2 cells to IC50 for HIV1 NL4-3 infected in human MT2 cells; assay type: functional; method in brief: as §2
[10] = test system: Human immunodeficiency virus 1; assay: Selectivity ratio of IC50 for HIV1 7401 harboring nucleoside reverse transcriptase M41L/E44D/D67N/T69D/M184V/L210W/T215Y mutant infected in human MT2 cells to IC50 for HIV1 NL4-3 infected in human MT2 cells; assay type: functional; method in brief: as §2
[11] = test system: Human immunodeficiency virus 1; assay: Antiviral activity against HIV1 7400 harboring nucleoside reverse transcriptase M41L/D67N/M184V/L210W/T215Y mutant infected in human TZM-bl cells infected with supernatants from virus-infected human MT2 cells treated with compound for 72 hrs assessed as reduction in viral replication after 48 hrs by bright Glo-luciferase reporter gene assay; assay type: functional, organism-based; conditions: Human immunodeficiency virus 1, 7400; method in brief: as §1
[12] = test system: Human immunodeficiency virus 1; assay: Antiviral activity against HIV1 12231 harboring non-nucleoside reverse transcriptase 103N/179F/181C mutant infected in human TZM-bl cells infected with supernatants from virus-infected human MT2 cells treated with compound for 72 hrs assessed as reduction in viral replication after 48 hrs by bright Glo-luciferase reporter gene assay; assay type: functional, organism-based; conditions: Human immunodeficiency virus 1, 12231; method in brief: as §1
[13] = test system: Human immunodeficiency virus 1; assay: Selectivity ratio of IC50 for HIV1 12465 harboring protease M46I/I54V/Q58E/T74P/V82L/L90M mutant infected in human MT2 cells to IC50 for HIV1 NL4-3 infected in human MT2 cells; assay type: functional; method in brief: as §2
[14] = test system: Human immunodeficiency virus 1; assay: Antiviral activity against HIV1 12229 harboring non-nucleoside reverse transcriptase L100I/K103N/H221Y mutant infected in human TZM-bl cells infected with supernatants from virus-infected human MT2 cells treated with compound for 72 hrs assessed as reduction in viral replication after 48 hrs by bright Glo-luciferase reporter gene assay; assay type: functional, organism-based; conditions: Human immunodeficiency virus 1, 12229; method in brief: as §1
[15] = Cytotoxicity against human PBMC cells assessed as reduction in cell viability after 7 days by MTS assay; assay type: cell-based; conditions: read-out: TD50
Method in brief: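 Cytotoxicity in peripheral blood mononuclear cells by MTS assay, giving TD50. Only compounds that met the BiCycle IC50 ≤ 5 μM criterion and were positive in the NC inhibition assay were tested.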

[16] = Selectivity index, ratio of TD50 for cytotoxicity aginst human PBMC cells to IC50 for antiviral activity against wild type HIV1 NL4-3 infected in human TZM-bl cells assessed as reduction in viral replication after 48 hrs by bright Glo-luciferase reporter gene assay based BiCycle assay; assay type: toxicity, cell-based; conditions: read-out: Selectivity Index
Method in brief: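 SI calculated as TD50 from the PBMC MTS assay divided by IC50 from the BiCycle antiviral assay (MT-2 infection followed by TZM-bl read-out).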

[17] = test system: Human immunodeficiency virus 1; assay: Antiviral activity against HIV1 11808 harboring protease L10F/K20T/V32I/L33F/I54V/G73S/I84V/L89V/L90M mutant infected in human TZM-bl cells infected with supernatants from virus-infected human MT2 cells treated with compound for 72 hrs assessed as reduction in viral replication after 48 hrs by bright Glo-luciferase reporter gene assay; assay type: functional, organism-based; conditions: Human immunodeficiency virus 1, 11808; method in brief: as §1
[18] = test system: Human immunodeficiency virus 1; assay: Selectivity ratio of IC50 for HIV1 11845 harboring integrase 140S/148H double mutant mutant infected in human MT2 cells to IC50 for HIV1 NL4-3 infected in human MT2 cells; assay type: functional; method in brief: as §2
[19] = test system: Human immunodeficiency virus 1; assay: Selectivity ratio of IC50 for HIV1 12231 harboring non-nucleoside reverse transcriptase 103N/179F/181C mutant infected in human MT2 cells to IC50 for HIV1 NL4-3 infected in human MT2 cells; assay type: functional; method in brief: as §2
[20] = test system: Human immunodeficiency virus 1; assay: Antiviral activity against wild-type HIV1 NL4-3 infected infected in human MT2 cells assessed as reduction in HIV1 integrated DNA at 1 uM and measured after 30 hrs post infection by Alu-LTR PCR protocol based method; assay type: functional, organism-based
Method in brief: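 MT-2 cells were infected with NL4-3 at MOI 0.1 and incubated with test or reference agents at 20, 5 or 1 μM. Real-time PCR measured integrated HIV-1 DNA and intracellular and extracellular genomic HIV-1 RNA at 30 h post-infection. Levels are expressed as a percentage of the no-drug control culture.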

Nc1nc(-c2ccc(OCc3cccc(C(=O)NCCNC(=O)c4ccc(COc5cccc6sc(N)nc56)cc4)c3)cc2)cs1
inhibition [1]: 17% | IC50 [2]: > 50 µM | IC50 [3]: 37 µM

Nc1nc(-c2ccccc2OCc2ccc(C(=O)NCCN3CCOCC3)cc2)cs1
IC50 [2]: > 100 µM | IC50 [3]: > 100 µM

Nc1nc(-c2ccc(OCc3cccc(C(=O)NCCNC(=O)c4ccc(COc5ccc(F)cc5-c5csc(N)n5)cc4)c3)cc2)cs1.O=C(O)C(F)(F)F.O=C(O)C(F)(F)F
IC50 [4]: 2 µM | Ratio IC50 [5]: 1 | Ratio IC50 [6]: 0.7 | inhibition [1]: 16% | IC50 [7]: 3 µM | IC50 [8]: 0.6 µM | IC50 [2]: > 50 µM | IC50 [3]: 1.1 µM | Ratio IC50 [9]: 0.8 | Ratio IC50 [10]: 0.5 | IC50 [11]: 1.1 µM | IC50 [12]: 4 µM | Ratio IC50 [13]: 1.8 | IC50 [14]: 0.9 µM | CC50 at 168 h [15]: > 50 µM | selectivity ratio at 48 h [16]: > 45 | IC50 [17]: 0.8 µM | Ratio IC50 [18]: 2.7 | Ratio IC50 [19]: 3.6

Nc1nc(-c2ccc(OCc3cccc(C(=O)N4CCN(C(=O)c5ccc(COc6ccccc6-c6csc(N)n6)cc5)CC4)c3)cc2)cs1
inhibition [1]: 15% | IC50 [2]: > 50 µM | IC50 [3]: 28 µM

Nc1ccc(NCCNC(=O)c2ccc(COc3ccccc3-c3csc(N)n3)cc2)nc1.O=C(O)C(F)(F)F.O=C(O)C(F)(F)F.O=C(O)C(F)(F)F
IC50 [4]: 6 µM | Ratio IC50 [5]: 0.4 | Ratio IC50 [6]: 0.8 | inhibition [1]: 15% | IC50 [7]: 2.3 µM | IC50 [8]: 2.7 µM | IC50 [2]: > 50 µM | IC50 [3]: 3.8 µM | Ratio IC50 [9]: 3.1 | Ratio IC50 [10]: 0.7 | IC50 [11]: 1.5 µM | IC50 [12]: 5 µM | Ratio IC50 [13]: 1.6 | IC50 [14]: 12 µM | CC50 at 168 h [15]: 45 µM | selectivity ratio at 48 h [16]: 12 | IC50 [17]: 3 µM | Ratio IC50 [18]: 0.6 | Ratio IC50 [19]: 1.3

Nc1nc(CCNC(=O)c2ccc(COc3ccccc3-c3csc(N)n3)cc2)cs1
inhibition [1]: 16% | IC50 [2]: > 50 µM | IC50 [3]: 36 µM

Nc1nc(-c2ccc(OCc3cccc(C(=O)NCCCNC(=O)c4ccc(COc5ccccc5-c5csc(N)n5)cc4)c3)cc2)cs1
inhibition [1]: 16% | IC50 [2]: > 50 µM | IC50 [3]: 12 µM

Nc1nc(-c2ccccc2OCc2ccc(C(=O)NCCCNc3ccc([N+](=O)[O-])cn3)cc2)cs1
inhibition [1]: 21% | IC50 [2]: 28 µM | IC50 [3]: 12 µM

Nc1nc(-c2ccc(OCc3cccc(C(=O)NCCNC(=O)c4ccc(COc5ccccc5-c5coc(N)n5)cc4)c3)cc2)co1
inhibition [1]: 21% | IC50 [2]: > 50 µM | IC50 [3]: 6.2 µM

Nc1nc(-c2ccc(OCc3cccc(C(=O)NCCNC(=O)c4ccc(COc5ccccc5-c5csc(N)n5)cc4)c3)cc2)cs1.O=C(O)C(F)(F)F.O=C(O)C(F)(F)F
IC50 [4]: 1.2 µM | Ratio IC50 [5]: 0.6 | Ratio IC50 [6]: 1.3 | inhibition [1]: 24% | IC50 [7]: 1 µM | IC50 [8]: 1.2 µM | IC50 [2]: 5 µM | IC50 [3]: 1.3 µM | Ratio IC50 [9]: 1.7 | Ratio IC50 [10]: 0.9 | IC50 [11]: 0.8 µM | IC50 [12]: 0.8 µM | Ratio IC50 [13]: 0.9 | IC50 [14]: 2.2 µM | CC50 at 168 h [15]: 30 µM | selectivity ratio at 48 h [16]: 23 | IC50 [17]: 2.1 µM | Ratio IC50 [18]: 0.8 | Ratio IC50 [19]: 0.6

Nc1nc(CC(=O)NCCNC(=O)c2ccc(COc3ccccc3-c3csc(N)n3)cc2)cs1
IC50 [2]: > 100 µM | IC50 [3]: > 100 µM

Nc1nc(CCc2nc(-c3ccc(COc4ccccc4-c4csc(N)n4)cc3)no2)cs1
inhibition [1]: inactive | IC50 [2]: 35 µM | IC50 [3]: 6 µM

Nc1nc(-c2ccc(C(=O)NCCNC(=O)c3ccc(COc4ccccc4-c4csc(N)n4)cc3)cc2)cs1
inhibition [1]: inactive | IC50 [2]: 30 µM | IC50 [3]: 5 µM

Nc1ccc(NCCNS(=O)(=O)c2ccc(COc3ccccc3-c3csc(N)n3)cc2)nc1
IC50 [2]: > 100 µM | IC50 [3]: > 100 µM

Cc1nnc(C(=O)NC(C)(C)c2nc(C(=O)NCc3ccc(F)cc3)c(O)c(=O)n2C)o1
Activity [20]: Active

Nc1nc(-c2ccc(C(=O)NCCCNC(=O)c3ccc(COc4ccccc4-c4csc(N)n4)cc3)cc2)cs1
inhibition [1]: 15% | IC50 [2]: 12 µM | IC50 [3]: 15 µM

Nc1nc(-c2ccc(OCc3cccc(C(=O)NCCCCNC(=O)c4ccc(COc5ccccc5-c5csc(N)n5)cc4)c3)cc2)cs1
inhibition [1]: 19% | IC50 [2]: 16 µM | IC50 [3]: 5 µM | CC50 at 168 h [15]: > 100 µM | selectivity ratio at 48 h [16]: > 20
